Measured values reported in ChEMBL document CHEMBL3286393 (J Med Chem, 2014).
Activity calls are given as the source filed them. No cut-off for these calls is given here.

Experiments:
[1] = tested on: Radical scavenging activity; test: Antioxidant activity assessed as DPPH free radical scavenging activity at 10 uM after 30 mins […] by spectrophotometric analysis; type: functional
[2] = biological target: T1, Polyunsaturated fatty acid 5-lipoxygenase (Homo sapiens, UniProt P09917); test: Inhibition of 5-LO in human neutrophils using arachidonic acid as substrate preincubated for 15 mins measured after 10 mins by HPLC analysis
T1 sequence (P09917 whole entry): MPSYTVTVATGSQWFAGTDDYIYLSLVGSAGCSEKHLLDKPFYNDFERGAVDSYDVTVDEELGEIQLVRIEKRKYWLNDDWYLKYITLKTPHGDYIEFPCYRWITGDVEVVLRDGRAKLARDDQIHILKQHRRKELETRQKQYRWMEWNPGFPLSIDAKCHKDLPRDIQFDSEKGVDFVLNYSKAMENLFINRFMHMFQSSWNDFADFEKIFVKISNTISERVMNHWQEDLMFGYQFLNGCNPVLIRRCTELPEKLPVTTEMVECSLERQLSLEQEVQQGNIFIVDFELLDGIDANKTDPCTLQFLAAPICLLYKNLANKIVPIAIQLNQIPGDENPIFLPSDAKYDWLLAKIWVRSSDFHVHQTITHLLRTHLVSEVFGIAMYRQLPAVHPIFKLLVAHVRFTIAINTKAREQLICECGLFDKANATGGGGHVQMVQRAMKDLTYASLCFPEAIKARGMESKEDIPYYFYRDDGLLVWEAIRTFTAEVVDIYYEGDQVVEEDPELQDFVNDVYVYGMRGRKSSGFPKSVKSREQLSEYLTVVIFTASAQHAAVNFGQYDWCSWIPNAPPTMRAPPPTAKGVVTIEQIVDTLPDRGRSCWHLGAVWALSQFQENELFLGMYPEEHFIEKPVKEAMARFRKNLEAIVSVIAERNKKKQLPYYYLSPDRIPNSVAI
Outline: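 Fresh human neutrophils, 1 × 10⁷/mL in PBS pH 7.4 with 1 mM CaCl2 and 1 mg/mL glucose, preincubated 15 min at 37 °C. LTB4, its all-trans isomers and 5-H(P)ETE by HPLC.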

[3] = Aqueous stability of the compound in at 2 uM in 10 mM aqueous ammonium bicarbonate at pH 7.9 assessed as formation of trans-6-(4'-hydroxy-3'-methoxyphenyl)-2,4-dioxo-5-hexenal measured as residual amount of compound by reversed phase liquid chromatography-coupled mass spectrometry; type: physicochemical; settings: buffer, pH 7.9, 2 µM
Outline: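 Compounds at 2 μM in 10 mM aqueous ammonium bicarbonate pH 7.9, incubated 30 min at 37 °C. Analysed by UPLC-MS on a C18 column, gradient acetonitrile/water with 0.07% formic acid, at 0.7 mL/min. Residual amount given as % of control; three to four independent experiments.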

[4] = biological target: T2, Prostaglandin E synthase (Homo sapiens) (UniProt O14684); test: Inhibition of mPGES1-mediated PGE2 production in microsomes of IL-1beta stimulated human A549 cells assessed as residual activity preincubated at 10 uM for 15 mins by RP-HPLC analysis relative to control; type: cell-based
T2 sequence (whole entry): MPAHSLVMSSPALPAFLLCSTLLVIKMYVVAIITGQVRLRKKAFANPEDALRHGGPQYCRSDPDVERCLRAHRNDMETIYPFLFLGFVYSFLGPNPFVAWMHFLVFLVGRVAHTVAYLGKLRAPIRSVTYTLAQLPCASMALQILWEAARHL
Outline: (§1)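 mPGES-1 source: microsomes of A549 cells treated 48 h with IL-1β 2 ng/mL, at 25−50 μg protein/mL in 0.1 M potassium phosphate pH 7.4 with 2.5 mM glutathione. Compound preincubation 15 min at 4 °C; PGH2 (20 μM final) for 1 min; FeCl2/citric acid stop with 11β-PGE2 internal standard. PGE2 by RP-HPLC.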

[5] = biological target: T3, Prostaglandin E synthase (Homo sapiens, UniProt O14684); test: Inhibition of mPGES1-mediated PGE2 production in microsomes of IL-1beta stimulated human A549 cells preincubated for 15 mins by RP-HPLC analysis; type: cell-based; outline: as §1
T3 sequence (O14684 whole entry): T2 sequence (whole entry)

[6] = biological target: T4, Prostaglandin G/H synthase 1 (Homo sapiens, UniProt P23219); test: Inhibition of COX1-mediated PGF2alpha formation in LPS-stimulated human monocytes preincubated for 15 mins before arachidonic acid substrate addition measured after 30 mins by UPLC-MS/MS analysis; type: cell-based
T4 sequence (P23219 whole entry): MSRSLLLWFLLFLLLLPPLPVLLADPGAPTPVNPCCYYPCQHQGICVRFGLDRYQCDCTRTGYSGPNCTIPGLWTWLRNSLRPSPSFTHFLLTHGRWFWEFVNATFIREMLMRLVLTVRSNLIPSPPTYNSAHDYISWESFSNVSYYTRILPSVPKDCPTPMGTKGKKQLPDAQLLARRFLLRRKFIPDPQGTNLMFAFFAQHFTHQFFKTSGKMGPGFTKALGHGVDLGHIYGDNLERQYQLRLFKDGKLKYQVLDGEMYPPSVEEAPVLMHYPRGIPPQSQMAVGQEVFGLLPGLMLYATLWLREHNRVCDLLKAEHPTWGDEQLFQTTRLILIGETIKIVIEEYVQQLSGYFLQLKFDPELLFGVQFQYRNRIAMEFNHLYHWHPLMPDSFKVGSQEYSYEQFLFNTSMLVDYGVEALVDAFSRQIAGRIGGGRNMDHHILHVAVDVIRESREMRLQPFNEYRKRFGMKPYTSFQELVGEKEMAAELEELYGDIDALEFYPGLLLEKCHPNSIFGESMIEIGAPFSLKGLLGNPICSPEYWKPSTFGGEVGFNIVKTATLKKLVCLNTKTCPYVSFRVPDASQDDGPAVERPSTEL

[7] = biological target: T4, Prostaglandin G/H synthase 1; test: Inhibition of COX1-mediated PGD2 formation in LPS-stimulated human monocytes preincubated for 15 mins before arachidonic acid substrate addition measured after 30 mins by UPLC-MS/MS analysis; type: cell-based
[8] = biological target: T5, Polyunsaturated fatty acid 5-lipoxygenase (Homo sapiens) (UniProt P09917); test: Ratio of curcumin IC50 to compound IC50 for 5-LO-mediated LTB4 formation in LPS-stimulated human monocytes preincubated for 15 mins before arachidonic acid substrate addition measured after 30 mins by UPLC-MS/MS analysis; type: cell-based
T5 sequence (whole entry): T1 sequence (P09917 whole entry)

[9] = biological target: T5, Polyunsaturated fatty acid 5-lipoxygenase (Homo sapiens); test: Ratio of curcumin IC50 to compound IC50 for 5-LO-mediated 5,12-DiHETE formation in LPS-stimulated human monocytes preincubated for 15 mins before arachidonic acid substrate addition measured after 30 mins by UPLC-MS/MS analysis; type: cell-based
[10] = biological target: T5, Polyunsaturated fatty acid 5-lipoxygenase (Homo sapiens); test: Ratio of curcumin IC50 to compound IC50 for 5-LO-mediated 5-HETE formation in LPS-stimulated human monocytes preincubated for 15 mins before arachidonic acid substrate addition measured after 30 mins by UPLC-MS/MS analysis; type: cell-based
[11] = biological target: T6, Polyunsaturated fatty acid lipoxygenase ALOX12 (Homo sapiens, UniProt P18054); test: Inhibition of 12-LO in human neutrophils
T6 sequence (P18054 whole entry): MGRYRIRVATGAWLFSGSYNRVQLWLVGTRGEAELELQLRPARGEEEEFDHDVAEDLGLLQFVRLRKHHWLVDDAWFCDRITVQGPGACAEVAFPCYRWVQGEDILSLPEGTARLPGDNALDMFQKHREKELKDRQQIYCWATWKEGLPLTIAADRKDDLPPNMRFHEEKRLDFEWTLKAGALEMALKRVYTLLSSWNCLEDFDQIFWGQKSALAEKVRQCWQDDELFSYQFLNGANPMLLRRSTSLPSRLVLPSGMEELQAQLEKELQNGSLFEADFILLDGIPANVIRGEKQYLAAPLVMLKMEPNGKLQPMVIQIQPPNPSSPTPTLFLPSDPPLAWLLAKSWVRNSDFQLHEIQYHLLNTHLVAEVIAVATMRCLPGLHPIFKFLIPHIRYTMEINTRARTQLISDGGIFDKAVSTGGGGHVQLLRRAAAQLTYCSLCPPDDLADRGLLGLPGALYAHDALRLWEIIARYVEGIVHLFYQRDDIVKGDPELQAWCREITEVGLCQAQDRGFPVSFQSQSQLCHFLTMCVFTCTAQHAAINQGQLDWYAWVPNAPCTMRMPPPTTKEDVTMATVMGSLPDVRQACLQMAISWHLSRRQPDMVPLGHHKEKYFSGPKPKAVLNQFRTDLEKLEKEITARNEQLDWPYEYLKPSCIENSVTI

| IC50 [2] [nM] | Stability [3] | Activity [4] [%] | IC50 ([5]; a549) | inhibition [6] | IC50 ([5]; read-out: IC50) [nM] | inhibition [7] | IC50 [6] [nM] | IC50 [7] [nM] | Ratio IC50 [8] | Ratio IC50 [9] | Ratio IC50 [10] | IC50 [11] [nM] | SMILES | Activity [1] [%] |
| --- | --- | --- | --- | --- | --- | --- | --- | --- | --- | --- | --- | --- | --- | --- |
| 9900 | 72% | 72.6 |  |  |  |  |  |  |  |  |  |  | COc1cc(/C=C/C(=O)CC(=O)c2ccc(O)c(OC)c2)ccc1O | 80.2 |
|  | Unstable |  | Not Active |  |  |  |  |  |  |  |  |  | COc1cc(CCC(=O)CC(=O)CCc2ccc(O)c(OC)c2)ccc1O [TETRAHYDROCURCUMIN] | 62.2 |
|  | 41.6% |  |  | Active | 600 | Active |  |  |  |  |  |  | COc1cc(/C=C/C(=O)CC(=O)/C=C/c2ccc(O)c(OC)c2)ccc1O [CURCUMIN] | 63.9 |
| 800 | Unstable | 68 |  |  |  |  | > 10000 | > 10000 |  |  |  |  | COc1cc(/C=C/c2cc(/C=C/c3cc(CC=C(C)C)c(O)c(OC)c3)[nH]n2)cc(CC=C(C)C)c1O | 57.3 |
|  | Unstable | 59.6 |  |  |  |  |  |  |  |  |  |  | COc1cc(/C=C/C(=O)CC(=O)/C=C/c2cc(CC=C(C)C)c(O)c(OC)c2)cc(CC=C(C)C)c1O | 57.9 |
| 1700 | Unstable |  |  |  | 1500 |  |  |  | 2 | 2 | 2 |  | COc1cc(/C=C/C(=O)/C=C/c2cc(CC=C(C)C)c(O)c(OC)c2)cc(CC=C(C)C)c1O | 75.8 |
| 700 | Unstable | 54.8 |  | Active |  | Active |  |  | 2 | 2 | 2 | 7300 | COc1cc(/C=C/c2cc(/C=C/c3ccc(O)c(OC)c3)[nH]n2)ccc1O [CURCUMIN PYRAZOLE] | 59.6 |
| 1900 | Unstable | 62.2 |  | Active |  | Active |  |  | 2 | 2 | 2 | 7700 | COc1cc(/C=C/c2cc(-c3ccc(O)c(OC)c3)[nH]n2)ccc1O | 70.3 |
| 5200 | Unstable |  | Not Active |  |  |  |  |  |  |  |  |  | COc1cc(/C=C/C(=O)/C=C/c2ccc(O)c(OC)c2)ccc1O | 80.7 |
